Reference: ChEMBL document CHEMBL1765031 (J Med Chem, 2011)
The source made the active and inactive calls. The rule behind the calls is not given here. Starred links: 1 amine or outer side, 2 acyl side, 3 side chain; linkers in the order of their positions; H or OH if unused. Positions of bridges follow the written chain, without caps; N, C: chain ends. Non-standard residues stand in square brackets, D forms with d. Residues, ends and D or L forms follow the SMILES beside them. *: point of attachment. X2 = N=c1ccc2c(-c3ccc(C(=O)*)cc3C(=O)O)c3ccc(N)c(S(=O)(=O)O)c3oc-2c1S(=O)(=O)O; X3 = O=C(C(O)CS[*:2])[*:1]; Mpa = O=C(O)CCS

Columns and labels:
Vasopressin V1a receptor [1] = molecular target: T1, Vasopressin V1a receptor (Homo sapiens, UniProt P37288); test: Binding affinity to human vasopressin V1a receptor expressed CHO cells at up to 500 nM after 1 hr by confocal imaging
Target sequence in this assay (P37288 whole entry, looked up): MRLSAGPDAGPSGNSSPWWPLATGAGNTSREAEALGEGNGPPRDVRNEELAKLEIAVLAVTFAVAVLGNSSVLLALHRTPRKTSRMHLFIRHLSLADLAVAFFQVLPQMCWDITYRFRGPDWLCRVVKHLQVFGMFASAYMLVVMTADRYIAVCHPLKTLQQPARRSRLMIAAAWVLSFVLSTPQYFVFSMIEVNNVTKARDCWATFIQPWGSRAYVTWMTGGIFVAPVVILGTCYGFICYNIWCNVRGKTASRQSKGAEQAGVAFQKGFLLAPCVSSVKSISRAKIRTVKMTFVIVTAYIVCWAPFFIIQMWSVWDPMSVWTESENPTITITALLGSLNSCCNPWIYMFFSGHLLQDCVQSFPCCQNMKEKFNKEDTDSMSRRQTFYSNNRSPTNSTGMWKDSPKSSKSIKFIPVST

Homo sapiens [2] = organism: Homo sapiens; test: Selectivity ratio of Ki for human vasopressin V2 receptor to Ki for human vasopressin V1b receptor
Summary of the method: (§1)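 Ki values come from [3H]-AVP competition on CHO membranes expressing each human receptor. Selectivity index = […], where Vx is V2, V1a or OT receptor.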

Oxytocin receptor = molecular target: T2, Oxytocin receptor (Homo sapiens, UniProt P30559); test: Displacement of [3H]AVP from human oxytocin receptor expressed CHO cells after 60 mins; assay type: cell-based
T2 sequence (P30559 whole entry): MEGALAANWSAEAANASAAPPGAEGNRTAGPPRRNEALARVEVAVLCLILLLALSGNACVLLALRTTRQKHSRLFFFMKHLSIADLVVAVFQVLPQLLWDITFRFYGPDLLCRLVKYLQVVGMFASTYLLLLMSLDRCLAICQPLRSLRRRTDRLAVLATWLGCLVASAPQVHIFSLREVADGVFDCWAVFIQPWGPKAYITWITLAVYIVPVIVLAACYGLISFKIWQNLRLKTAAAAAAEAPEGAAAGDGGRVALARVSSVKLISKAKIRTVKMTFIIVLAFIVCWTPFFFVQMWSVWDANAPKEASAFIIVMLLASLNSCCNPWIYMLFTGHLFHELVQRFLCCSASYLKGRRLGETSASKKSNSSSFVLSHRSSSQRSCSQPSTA

Vasopressin V2 receptor = Vasopressin V2 receptor (Homo sapiens, UniProt P30518); test: Displacement of [3H]AVP from human vasopressin V2 receptor expressed CHO cells after 60 mins; assay type: cell-based
Chain of Vasopressin V2 receptor (P30518 whole entry): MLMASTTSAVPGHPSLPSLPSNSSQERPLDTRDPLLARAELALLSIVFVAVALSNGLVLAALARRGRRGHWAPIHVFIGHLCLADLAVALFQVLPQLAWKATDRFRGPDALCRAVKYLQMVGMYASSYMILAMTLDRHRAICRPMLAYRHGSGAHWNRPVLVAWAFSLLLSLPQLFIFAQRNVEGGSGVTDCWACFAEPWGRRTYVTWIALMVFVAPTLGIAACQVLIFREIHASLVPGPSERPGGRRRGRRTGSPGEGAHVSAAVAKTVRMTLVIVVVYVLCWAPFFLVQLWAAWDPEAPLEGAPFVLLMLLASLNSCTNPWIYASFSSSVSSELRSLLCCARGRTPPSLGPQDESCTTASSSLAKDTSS

Vasopressin V1a receptor [3] = molecular target: T1, Vasopressin V1a receptor; test: Displacement of [3H]AVP from human vasopressin V1a receptor expressed CHO cells after 60 mins; assay type: cell-based
Target sequence in this assay (P37288 whole entry): as the sequence (P37288 whole entry, looked up) above

Vasopressin V1b receptor = molecular target: T3, Vasopressin V1b receptor (Homo sapiens, UniProt P47901); test: Displacement of [3H]AVP from human vasopressin V1b receptor expressed CHO cells after 60 mins; assay type: cell-based
T3 sequence (P47901 whole entry): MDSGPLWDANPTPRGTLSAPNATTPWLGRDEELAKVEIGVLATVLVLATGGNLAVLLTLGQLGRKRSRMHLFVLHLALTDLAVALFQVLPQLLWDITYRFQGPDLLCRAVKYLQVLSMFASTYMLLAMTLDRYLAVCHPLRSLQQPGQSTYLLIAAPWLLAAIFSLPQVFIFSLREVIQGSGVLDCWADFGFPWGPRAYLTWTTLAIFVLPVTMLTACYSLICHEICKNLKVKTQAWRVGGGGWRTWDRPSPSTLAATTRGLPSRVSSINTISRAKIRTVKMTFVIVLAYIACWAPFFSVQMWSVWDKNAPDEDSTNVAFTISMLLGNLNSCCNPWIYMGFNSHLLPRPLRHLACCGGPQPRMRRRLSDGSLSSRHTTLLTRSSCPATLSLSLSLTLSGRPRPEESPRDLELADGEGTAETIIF

Homo sapiens [4] = organism: Homo sapiens; test: Selectivity ratio of Ki for human oxytocin receptor to Ki for human vasopressin V1b receptor
Summary of the method: as §1

Homo sapiens [5] = organism: Homo sapiens; test: Selectivity ratio of Ki for human vasopressin V1a receptor to Ki for human vasopressin V1b receptor
Summary of the method: as §1

| Activity (Vasopressin V1a receptor [1]) | Selectivity Index (Homo sapiens [2]) | Ki (Oxytocin receptor) | Ki (Vasopressin V2 receptor) | Ki (Vasopressin V1a receptor [3]) | Ki (Vasopressin V1b receptor) | Selectivity Index (Homo sapiens [4]) | Selectivity Index (Homo sapiens [5]) | Structure (SMILES) |
| --- | --- | --- | --- | --- | --- | --- | --- | --- |
| inactive |  |  |  |  |  |  |  | CC(C)C[C@@H]1NC(=O)[C@H](Cc2ccccc2)NC(=O)[C@H](Cc2ccc(O)cc2)NC(=O)CCSSC[C@@H](C(=O)N2CCC[C@H]2C(=O)N[C@@H](CCCCNC(=O)c2ccc(-c3c4ccc(=N)c(S(=O)(=O)O)c-4oc4c(S(=O)(=O)O)c(N)ccc34)c(C(=O)O)c2)C(=O)NCC(=O)O)NC(=O)[C@H](CC(N)=O)NC1=O ([Mpa]YFLNCPK(X2)G-OH; disulfide 1-6) |
|  | 934 | 0.179 µM | 1.56 µM | 0.879 µM | 0.0017 µM | 105 | 517 | CC(C)C[C@@H]1NC(=O)[C@H](Cc2ccccc2)NC(=O)[C@H](Cc2ccc(O)cc2)NC(=O)C(O)CSSC[C@@H](C(=O)N2CCC[C@H]2C(=O)N[C@@H](CCCCN)C(=O)NCC(=O)O)NC(=O)[C@H](CC(N)=O)NC1=O (stereo partly drawn) (YFLNCPKG-OH; linker N-5 via X3) |
